“And” between values parts separate entries of the source, which are not always exact repeats. Equal values may be shown once.
tested on: L1210; assay: Concentration that decreases the growth rate of the L1210 cells by 50% after 48 hr of culture; format: functional; conditions: Mus musculus, L1210, 48 h; read-out: ID50 (the source's name)
In short: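 L1210 leukemia cells cultured with increasing drug concentrations for 48 h at 37 °C under 5% CO2. Percentage inhibition of control growth was fitted by least-squares linear regression against log dose, and the concentration lowering control growth by 50% was estimated from the regression equation.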

SMILES	IC50
COC1=CC(=O)c2ncncc2C1=O	0.593 µg/mL and 3.12 µM
COC1=C(Br)C(=O)c2ncncc2C1=O	0.889 µg/mL and 3.31 µM
O=C1C(N2CCCCC2)=CC(=O)c2ncncc21	0.359 µg/mL and 1.48 µM
COC1=C(N)C(=O)c2ncncc2C1=O	0.215 µg/mL and 1.05 µM

Source: ChEMBL document CHEMBL1122504, “Heterocyclic Quinones. 4. A new highly cytotoxic drug: 6,7-bis(1-aziridinyl)-5,8-quinazolinedione” (1983)
